In ChEMBL document CHEMBL4837222, “Design and synthesis of novel benzothiophene analogs as selective estrogen receptor covalent antagonists against breast cancer” (Eur J Med Chem, 2021) one finds Activity, inhibition and CLint scaled data, which are given here for one molecule.

Data set [1] has as its system MCF7. The experiment in a line: Cell cycle arrest in human MCF7 cells assessed as accumulation at G0/G1 phase at 5 uM measured after 48 hrs by propidium iodide staining based flow cytometric analysis (reference value: 24.44%). The class given is functional.
Data set [2] has as its target T1, Estrogen receptor (Homo sapiens) (UniProt P03372).
T1 sequence (whole entry): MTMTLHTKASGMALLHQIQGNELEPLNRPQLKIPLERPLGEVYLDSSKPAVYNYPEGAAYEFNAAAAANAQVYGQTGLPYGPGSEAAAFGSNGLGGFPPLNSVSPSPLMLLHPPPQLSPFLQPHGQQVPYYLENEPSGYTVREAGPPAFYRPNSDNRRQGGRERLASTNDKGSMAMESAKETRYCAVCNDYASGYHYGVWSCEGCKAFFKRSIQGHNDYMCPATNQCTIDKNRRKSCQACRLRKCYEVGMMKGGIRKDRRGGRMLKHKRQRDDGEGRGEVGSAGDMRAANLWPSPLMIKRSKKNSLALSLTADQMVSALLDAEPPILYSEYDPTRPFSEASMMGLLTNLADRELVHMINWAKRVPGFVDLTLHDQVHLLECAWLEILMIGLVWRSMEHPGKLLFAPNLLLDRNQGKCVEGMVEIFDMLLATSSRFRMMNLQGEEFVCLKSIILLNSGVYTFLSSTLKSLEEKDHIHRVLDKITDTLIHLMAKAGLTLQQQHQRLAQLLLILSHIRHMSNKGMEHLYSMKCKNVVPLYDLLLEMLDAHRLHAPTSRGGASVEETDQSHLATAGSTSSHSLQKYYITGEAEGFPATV
Description: Covalent antagonist activity at ERalpha in human MCF7 cells assessed as decrease in estradiol-induced GREB1 mRNA expression level at 0.25 to 10 uM measured after 24 hrs by RT-PCR analysis. The format is cell-based. To be noted: filed as antagonist, dose 0.25-10 µM. An outline of the steps:
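MCF-7 cells stimulated with estradiol, then co-incubated 24 h with compound at 0.25, 0.5, 1 and 10 µM. RNA was reverse-transcribed and GREB1 or TFF1 measured by SYBR Green qPCR: 95 °C 10 min, then 40 cycles of 95 °C 5 s, 60 °C 60 s, 95 °C 15 s. Normalised to GAPDH, ΔΔCT method.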

Data set [3] has as its system MCF7. Description: Induction of apoptosis in human MCF7 cells assessed as late apoptotic cells at 1 uM incubated for 24 hrs by AnnexinV-FITC/propidium iodide staining based flow cytometric analysis (reference value: 0.7%). The class given is functional. Background: A flow cytometer gives signals particle by particle.
For data set [4], the system named is MCF7. Description: Induction of apoptosis in human MCF7 cells assessed as early apoptotic cells at 10 uM incubated for 24 hrs by AnnexinV-FITC/propidium iodide staining based flow cytometric analysis (reference value: 0.8%). The class given is functional.
Data set [5] relates to MCF7. Description: Cell cycle arrest in human MCF7 cells assessed as accumulation at S phase at 5 uM measured after 48 hrs by propidium iodide staining based flow cytometric analysis (reference value: 63.32%). The class given is functional.
Data set [6] deals with T1, Estrogen receptor (Homo sapiens). The experiment in a line: Covalent antagonist activity at ERalpha receptor in human ishikawa cells assessed as suppression of E2-stimulated PGR expression at 0.25 to 10 uM measured after 3 days by RT-PCR analysis. The format is cell-based. The settings on record: filed as antagonist, dose 0.25-10 µM, time 3.0 day. An outline of the steps: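 Ishikawa cells stimulated with E2 and exposed 3 days to compound at 0.25, 0.5, 1 and 10 µM. PGR mRNA quantified by SYBR Green real-time PCR, normalised to GAPDH, ΔΔCT method.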

The test system of data set [7] is MCF7. Description: Induction of apoptosis in human MCF7 cells assessed as live cells at 1 uM incubated for 24 hrs by AnnexinV-FITC/propidium iodide staining based flow cytometric analysis (reference value: 98.1%). The format is functional.
The nature of data set [8]: Intrinsic clearance in rat. The format is ADME.
In data set [9] the test system is MCF7. Description: Cell cycle arrest in human MCF7 cells assessed as accumulation at S phase at 1 uM measured after 48 hrs by propidium iodide staining based flow cytometric analysis (reference value: 63.32%). The format is functional.
Data set [10] concerns MCF7. Description: Cell cycle arrest in human MCF7 cells assessed as accumulation at G0/G1 phase at 10 uM measured after 48 hrs by propidium iodide staining based flow cytometric analysis (reference value: 24.44%). The class given is functional.

Active and inactive are the calls of the source. No cut-off for these calls is given here.

For the molecule `O=C(/C=C/CNCCOc1ccc(Oc2c(-c3ccc(F)cc3)sc3cc(O)ccc23)cc1)N1CCC1`, the Activity in the data set on MCF7 [1] amounted to 37.54%; in the data set on MCF7 [3] it was 1.2%; in the data set with MCF7 [4], 12.5%; with MCF7 [5] it was 46.98%; in the data set on MCF7 [7], 97.8%; in the data set with MCF7 [9] it was 51.43%. Moreover, the Activity in the data set with MCF7 [10] turned out to be 42.95%. Also, the inhibition result in data set [2] is “Dose-Dependent Effect”. The inhibition result in [6] is “Active”. In [8], the CLint scaled (as a rule, the capacity of the preparation to metabolise the compound, expressed as a volume cleared per time) came out at 3.91 L/h/kg.
